Measurements taken from ChEMBL document CHEMBL1133913, “Discovery of (R)-1-[2-hydroxy-3-(4-hydroxy-phenyl)-propyl]-4-(4-methyl-benzyl)-piperidin-4-ol: a novel NR1/2B subtype selective NMDA receptor antagonist” (Bioorg Med Chem Lett, 2001).

Columns and labels:
[1] = target: T1, Adrenergic receptor alpha-1 (Homo sapiens, UniProt P35348+P25100+P35368); assay: (§1) In vitro binding affinity towards Alpha-1 adrenergic receptor by displacing [3H]prazosin radioligand; format: protein assay
T1 sequence (P35348 whole entry): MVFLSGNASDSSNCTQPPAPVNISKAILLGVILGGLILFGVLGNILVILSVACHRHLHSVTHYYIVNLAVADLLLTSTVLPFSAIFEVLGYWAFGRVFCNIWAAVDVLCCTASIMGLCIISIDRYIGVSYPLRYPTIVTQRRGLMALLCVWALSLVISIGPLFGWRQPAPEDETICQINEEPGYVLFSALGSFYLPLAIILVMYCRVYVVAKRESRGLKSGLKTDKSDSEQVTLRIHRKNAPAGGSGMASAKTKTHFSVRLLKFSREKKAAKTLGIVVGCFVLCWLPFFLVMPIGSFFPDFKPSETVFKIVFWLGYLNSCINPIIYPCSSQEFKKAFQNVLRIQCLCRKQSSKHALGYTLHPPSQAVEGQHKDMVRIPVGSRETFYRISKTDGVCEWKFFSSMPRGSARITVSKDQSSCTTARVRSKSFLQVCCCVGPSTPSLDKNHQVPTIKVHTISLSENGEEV
T1 sequence (P25100 whole entry): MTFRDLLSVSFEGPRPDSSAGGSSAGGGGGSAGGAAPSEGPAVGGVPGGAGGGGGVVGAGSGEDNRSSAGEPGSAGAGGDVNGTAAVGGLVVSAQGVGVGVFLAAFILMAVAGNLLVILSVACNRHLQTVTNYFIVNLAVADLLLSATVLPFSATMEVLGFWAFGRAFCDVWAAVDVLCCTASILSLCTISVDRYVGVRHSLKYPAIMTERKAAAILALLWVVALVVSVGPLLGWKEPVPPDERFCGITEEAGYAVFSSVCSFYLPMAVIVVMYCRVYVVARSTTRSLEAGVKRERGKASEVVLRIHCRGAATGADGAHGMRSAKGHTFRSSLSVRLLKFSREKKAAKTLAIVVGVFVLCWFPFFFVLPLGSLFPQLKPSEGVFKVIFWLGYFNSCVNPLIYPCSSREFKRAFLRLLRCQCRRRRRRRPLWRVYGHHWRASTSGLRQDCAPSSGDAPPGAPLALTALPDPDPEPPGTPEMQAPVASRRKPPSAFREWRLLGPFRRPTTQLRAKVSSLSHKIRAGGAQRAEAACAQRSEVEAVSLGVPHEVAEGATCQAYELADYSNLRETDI
T1 sequence (P35368 whole entry): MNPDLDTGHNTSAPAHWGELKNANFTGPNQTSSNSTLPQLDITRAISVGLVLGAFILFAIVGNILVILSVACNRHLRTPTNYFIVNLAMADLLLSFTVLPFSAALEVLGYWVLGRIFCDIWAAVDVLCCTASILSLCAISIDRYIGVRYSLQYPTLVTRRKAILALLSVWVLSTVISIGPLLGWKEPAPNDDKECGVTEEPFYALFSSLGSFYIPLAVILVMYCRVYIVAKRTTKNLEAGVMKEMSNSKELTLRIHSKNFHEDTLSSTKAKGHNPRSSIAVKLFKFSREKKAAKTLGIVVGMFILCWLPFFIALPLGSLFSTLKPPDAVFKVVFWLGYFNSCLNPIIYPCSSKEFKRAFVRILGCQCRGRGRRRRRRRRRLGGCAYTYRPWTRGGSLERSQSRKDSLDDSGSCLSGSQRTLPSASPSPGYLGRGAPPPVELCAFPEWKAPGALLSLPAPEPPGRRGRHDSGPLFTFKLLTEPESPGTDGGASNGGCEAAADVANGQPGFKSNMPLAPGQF

[2] = target: Glutamate [NMDA] receptor; assay: Displacement of [3H]25-6981 from N-methyl-D-aspartate glutamate receptor; format: protein-complex assay
[3] = target: Adrenergic receptor alpha-1 (Homo sapiens) (UniProt P35348+P25100+P35368); assay: Selectivity ratio of alpha-1 receptor to that of NMDA was determined; format: protein assay
[4] = target: T2, Alpha-1A adrenergic receptor (Homo sapiens, UniProt P35348); assay: as §1
T2 sequence (P35348 whole entry): T1 sequence (P35348 whole entry)

[5] = test system: Mus musculus; assay: In vivo evaluation for sound induced seizures in DBA/2 mice on intraperitoneal administration of compound 30 minutes before testing; format: functional; details: ip
Procedure, shortened: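 Mice given the compound intraperitoneally, then tested in the standard sound-induced seizure assay. An ED50 in mg/kg was derived for protection.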

[6] = target: Glutamate receptor ionotropic, NMDA 2A (Rattus norvegicus, UniProt P35439+Q00959); assay: Evaluated for in vitro inhibition of recombinant rat NR1C/2A receptor expressed in xenopus oocytes; format: cell-based, Oocyte
Sequence of Glutamate receptor ionotropic, NMDA 2A (Q00959 whole entry, one chain of several): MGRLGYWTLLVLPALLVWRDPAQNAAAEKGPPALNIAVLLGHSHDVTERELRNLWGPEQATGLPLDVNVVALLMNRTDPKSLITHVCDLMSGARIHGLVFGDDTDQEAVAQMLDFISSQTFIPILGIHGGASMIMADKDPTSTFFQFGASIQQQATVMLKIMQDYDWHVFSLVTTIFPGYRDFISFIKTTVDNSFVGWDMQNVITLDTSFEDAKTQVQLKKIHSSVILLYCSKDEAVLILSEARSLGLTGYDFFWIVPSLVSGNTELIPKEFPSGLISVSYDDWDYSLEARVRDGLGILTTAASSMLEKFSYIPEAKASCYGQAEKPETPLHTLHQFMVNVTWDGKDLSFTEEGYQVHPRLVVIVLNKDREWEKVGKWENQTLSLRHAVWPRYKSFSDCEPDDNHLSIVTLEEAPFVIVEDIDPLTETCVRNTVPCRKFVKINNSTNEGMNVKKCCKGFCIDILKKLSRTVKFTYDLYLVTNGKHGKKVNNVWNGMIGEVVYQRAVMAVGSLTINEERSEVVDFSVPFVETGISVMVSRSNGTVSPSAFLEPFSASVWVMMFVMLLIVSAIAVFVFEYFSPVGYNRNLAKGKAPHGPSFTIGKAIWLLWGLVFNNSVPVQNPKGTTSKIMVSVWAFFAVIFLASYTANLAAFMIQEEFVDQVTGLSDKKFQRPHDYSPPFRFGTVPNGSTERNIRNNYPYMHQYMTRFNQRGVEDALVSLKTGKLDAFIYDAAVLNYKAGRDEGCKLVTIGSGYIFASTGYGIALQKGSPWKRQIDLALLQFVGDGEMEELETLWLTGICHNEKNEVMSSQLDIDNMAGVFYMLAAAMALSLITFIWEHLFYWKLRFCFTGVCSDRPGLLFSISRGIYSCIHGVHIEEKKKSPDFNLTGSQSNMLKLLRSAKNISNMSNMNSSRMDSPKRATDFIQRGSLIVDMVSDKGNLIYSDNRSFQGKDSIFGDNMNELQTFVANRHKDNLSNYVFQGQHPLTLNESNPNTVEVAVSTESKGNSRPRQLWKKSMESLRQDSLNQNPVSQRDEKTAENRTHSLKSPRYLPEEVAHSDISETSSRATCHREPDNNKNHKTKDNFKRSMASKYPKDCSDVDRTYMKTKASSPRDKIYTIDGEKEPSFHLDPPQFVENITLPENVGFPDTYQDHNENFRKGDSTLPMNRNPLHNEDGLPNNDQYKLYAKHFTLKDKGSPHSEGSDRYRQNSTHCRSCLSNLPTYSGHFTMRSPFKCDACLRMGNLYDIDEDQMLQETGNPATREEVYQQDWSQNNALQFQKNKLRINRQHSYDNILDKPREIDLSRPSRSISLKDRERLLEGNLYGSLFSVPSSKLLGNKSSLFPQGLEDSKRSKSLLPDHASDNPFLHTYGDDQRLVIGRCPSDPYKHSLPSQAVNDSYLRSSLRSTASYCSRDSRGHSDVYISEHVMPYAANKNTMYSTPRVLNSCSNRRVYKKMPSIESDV
Procedure, shortened: (§2)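 Two-electrode voltage clamp on Xenopus oocytes expressing recombinant rat NMDA receptors, NR1C/2A or NR1C/2B subunit combination. Concentrations spanned 10 nM–[…]. Values are the geometric mean of three experiments.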

[7] = target: Glutamate receptor ionotropic, NMDA 2B (Rattus norvegicus, UniProt P35439+Q00960); assay: Evaluated for in vitro inhibition of recombinant rat NR1C/2B receptor expressed in xenopus oocytes; format: cell-based, Oocyte; procedure, shortened: as §2
Sequence of Glutamate receptor ionotropic, NMDA 2B (Q00960 whole entry, one chain of several): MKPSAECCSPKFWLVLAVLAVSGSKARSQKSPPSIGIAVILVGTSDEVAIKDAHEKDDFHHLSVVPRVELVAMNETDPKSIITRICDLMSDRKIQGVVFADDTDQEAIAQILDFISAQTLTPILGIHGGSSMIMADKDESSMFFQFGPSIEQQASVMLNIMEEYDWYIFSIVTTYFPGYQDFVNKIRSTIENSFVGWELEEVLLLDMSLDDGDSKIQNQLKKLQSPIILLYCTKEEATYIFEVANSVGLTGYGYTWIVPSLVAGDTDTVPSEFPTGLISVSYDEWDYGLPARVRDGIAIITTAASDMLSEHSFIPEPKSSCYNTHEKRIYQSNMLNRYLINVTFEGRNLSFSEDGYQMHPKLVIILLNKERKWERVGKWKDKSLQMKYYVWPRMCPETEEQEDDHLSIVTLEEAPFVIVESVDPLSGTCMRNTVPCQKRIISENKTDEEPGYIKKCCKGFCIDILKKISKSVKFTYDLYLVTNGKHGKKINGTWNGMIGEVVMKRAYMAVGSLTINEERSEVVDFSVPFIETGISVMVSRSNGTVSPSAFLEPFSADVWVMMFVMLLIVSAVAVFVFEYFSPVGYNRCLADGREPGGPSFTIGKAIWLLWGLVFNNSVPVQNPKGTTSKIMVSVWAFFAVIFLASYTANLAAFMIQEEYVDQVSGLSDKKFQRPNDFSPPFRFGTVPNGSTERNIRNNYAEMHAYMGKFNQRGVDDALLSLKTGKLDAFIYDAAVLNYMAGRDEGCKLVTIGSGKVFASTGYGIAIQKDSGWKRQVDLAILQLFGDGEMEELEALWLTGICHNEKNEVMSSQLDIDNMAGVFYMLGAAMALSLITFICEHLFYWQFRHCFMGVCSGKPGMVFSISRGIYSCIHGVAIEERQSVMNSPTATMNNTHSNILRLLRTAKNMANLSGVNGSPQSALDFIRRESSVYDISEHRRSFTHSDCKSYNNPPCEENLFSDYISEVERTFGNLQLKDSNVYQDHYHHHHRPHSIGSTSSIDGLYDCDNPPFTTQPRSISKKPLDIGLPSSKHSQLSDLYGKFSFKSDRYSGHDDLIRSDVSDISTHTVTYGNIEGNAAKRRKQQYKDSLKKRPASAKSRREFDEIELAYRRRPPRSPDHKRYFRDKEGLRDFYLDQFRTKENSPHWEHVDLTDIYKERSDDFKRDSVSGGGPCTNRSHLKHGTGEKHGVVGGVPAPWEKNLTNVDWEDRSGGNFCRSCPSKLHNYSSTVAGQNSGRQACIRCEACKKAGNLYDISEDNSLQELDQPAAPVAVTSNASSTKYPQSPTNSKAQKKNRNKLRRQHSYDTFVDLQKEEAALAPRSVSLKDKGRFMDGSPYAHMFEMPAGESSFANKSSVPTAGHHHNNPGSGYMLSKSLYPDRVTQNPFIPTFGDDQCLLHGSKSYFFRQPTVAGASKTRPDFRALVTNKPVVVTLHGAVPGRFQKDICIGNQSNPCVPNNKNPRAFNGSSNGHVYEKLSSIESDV

| SMILES | Ki [1] | Ki [2] | Selectivity ratio [3] | Ki [4] | ED50 [5] | IC50 [6] | IC50 [7] |
| --- | --- | --- | --- | --- | --- | --- | --- |
| O=C(Cc1ccc(O)cc1)CN1CCC(Cc2ccccc2)CC1 | 610 nM | 22.6 nM | 27 |  |  |  |  |
| Cc1ccc(CC2(O)CCN(C[C@H](O)Cc3ccc(O)cc3)CC2)cc1 |  | 4.9 nM |  | 7.3 µM | 10 mg/kg | > 10 µM | 19 nM |
| Oc1ccc(CC(O)CN2CCC(O)(Cc3ccc(Cl)cc3)CC2)cc1 (stereo not given) | 5610 nM | 15 nM | 374 |  |  |  |  |
| Oc1ccc(CC(O)CN2CCC(Cc3ccccc3)CC2)cc1 (stereo not given) | 305 nM |  | 80 |  |  |  |  |
| Oc1ccc(C(O)CCN2CCC(Cc3ccccc3)CC2)cc1 (stereo not given) | 24.4 nM | 3.8 nM | 6 |  |  |  |  |
| Oc1ccc(CC(O)CN2CCC(O)(Cc3ccccc3)CC2)cc1 (stereo not given) | 4512 nM | 22.6 nM | 200 |  |  |  |  |
| C[C@@H](CN1CCC(Cc2ccccc2)CC1)[C@@H](O)c1ccc(O)cc1 | 180 nM | 5.6 nM | 32 |  |  |  |  |
| Cc1ccc(CC2(O)CCN(CC(O)Cc3ccc(O)cc3)CC2)cc1 (stereo not given) | 5915 nM | 7.5 nM | 789 |  |  |  |  |
| COC(Cc1ccc(O)cc1)CN1CCC(Cc2ccccc2)CC1 (stereo not given) | 305 nM |  | 15 |  |  |  |  |
| Oc1ccc(CC(O)CN2CCC(O)(Cc3ccc(Br)cc3)CC2)cc1 (stereo not given) | 2439 nM |  | 216 |  |  |  |  |
| CC(Cc1ccc(O)cc1)CN1CCC(Cc2ccccc2)CC1 (stereo not given) | 91.5 nM | 3.4 nM | 27 |  |  |  |  |
| Cc1ccc(CC2(O)CCN(C[C@@H](O)Cc3ccc(O)cc3)CC2)cc1 |  | 7.5 nM |  | 7.3 µM | 25 mg/kg |  |  |
